Experimental findings from ChEMBL document CHEMBL3745639, “Structure-activity relationships for lipoprotein lipase agonists that lower plasma triglycerides in vivo” (Eur J Med Chem, 2015) are described below.

Each structure is given as a SMILES string. Activity calls are given as the source filed them. Unless noted, no cut-off for these calls is given here.

For assay [1], the target named is T1, Lipoprotein lipase (Bos taurus) (UniProt P11151).
T1 sequence (whole entry): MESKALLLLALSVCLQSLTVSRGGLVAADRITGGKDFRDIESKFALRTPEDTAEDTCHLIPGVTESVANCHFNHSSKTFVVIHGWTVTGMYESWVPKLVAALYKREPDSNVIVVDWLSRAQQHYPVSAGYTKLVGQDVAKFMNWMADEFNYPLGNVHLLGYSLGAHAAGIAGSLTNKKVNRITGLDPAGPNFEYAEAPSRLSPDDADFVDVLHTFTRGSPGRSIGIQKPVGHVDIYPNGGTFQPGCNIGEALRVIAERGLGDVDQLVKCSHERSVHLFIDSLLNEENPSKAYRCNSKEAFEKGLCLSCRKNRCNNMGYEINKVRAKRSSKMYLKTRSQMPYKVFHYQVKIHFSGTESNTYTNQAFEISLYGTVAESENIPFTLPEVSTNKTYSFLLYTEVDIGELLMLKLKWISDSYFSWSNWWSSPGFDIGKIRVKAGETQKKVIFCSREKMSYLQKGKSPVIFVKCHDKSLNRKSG
Description: Induction of bovine LPL stabilization using intralipid as substrate at 12.5 uM preincubated for 10 mins with human recombinant ANGPTL4 followed by substrate addition measured after 45 mins relative to control. The method in brief: (§1)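 Compound in DMSO in buffer (50 mM potassium phosphate pH 7.4, 0.15 M NaCl, 0.01% Triton X-100), with human ANGPTL4 N-terminal fragment (aa 26-184, 75 nM final) and bovine LPL (15 nM final). Preincubated 10 min at 25 °C with shaking. Stopped after 45 min with 2.5% Triton X-100, and NEFA measured enzymatically. Activity normalised between DMSO+LPL+ANGPTL4 (0%) and DMSO+LPL (100%).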

Assay [2] deals with T1, Lipoprotein lipase (Bos taurus). The experiment in a line: Induction of bovine LPL stabilization using intralipid as substrate at 6.25 uM preincubated for 10 mins with human recombinant ANGPTL4 followed by substrate addition measured after 45 mins relative to control. The method in brief: as §1
Assay [3] has the same target. The experiment in a line: Induction of bovine LPL stabilization using intralipid as substrate at 25 uM preincubated for 10 mins with human recombinant ANGPTL4 followed by substrate addition measured after 45 mins relative to control. Put shortly:
as §1

Assay [4] shares this target. Description: Induction of bovine LPL stabilization using intralipid as substrate at 3.12 uM preincubated for 10 mins with human recombinant ANGPTL4 followed by substrate addition measured after 45 mins relative to control. Put shortly:
as §1

For the compound `Cc1ccc(NC(=O)c2cc(N3C(=O)c4ccc(C(=O)O)cc4C3=O)ccc2Nc2ccccc2)cc1`, the Activity in assay [1] turned out to be 80.1%; in assay [2] it was 57.2%; in assay [3], 94.4%. In addition, the outcome in assay [4] was inactive.
Turning to `Cc1ccc(NC(=O)c2cc(N3C(=O)c4cccc(C(=O)O)c4C3=O)ccc2N2CCCCC2)cc1`, the result in assay [1], in assay [2], in assay [3] and in assay [4] was inactive.
On to `Cc1ccc(NC(=O)c2cc(N3CCCCC3)ccc2N2C(=O)c3ccc(C(=O)O)cc3C2=O)cc1`, for which the Activity in assay [1] amounted to 55.1%; in assay [3], 36.3%. Also, the result in assay [2] and in assay [4] was inactive.
With `Cc1ccc(NC(=O)c2cc(N3C(=O)c4ccc(C(N)=O)cc4C3=O)ccc2N2CCCCC2)cc1`, the result in assay [1], in assay [2] and in assay [4] was inactive. Further, the Activity in assay [3] worked out at 3.5%.
With `CCN(CC)c1ccc(N2C(=O)c3ccc(C(=O)O)cc3C2=O)cc1C(=O)Nc1ccc(C)cc1`, the result in assay [1], in assay [2] and in assay [4] was inactive. For the same compound, in assay [3], the Activity is 49.5%.
`CCCNc1ccc(N2C(=O)c3ccc(C(=O)O)cc3C2=O)cc1C(=O)Nc1ccc(C)cc1`: the values for the Activity in assay [1] and in assay [3] were 6.2% and 39.7%, respectively. Also, the outcome in assay [2] and in assay [4] was inactive.
As for `Cc1ccc(NC(=O)c2cc(N3C(=O)c4ccc(C#N)cc4C3=O)ccc2N2CCCCC2)cc1`, the result in assay [1], in assay [2], in assay [3] and in assay [4] was inactive.
Regarding `Cc1ccc(NC(=O)c2cc(N3C(=O)c4ccc(C(=O)O)cc4C3=O)ccc2N2CCCCC2)cc1F`, the values for the Activity in assay [1] and in assay [3] were 53.3% and 72.1%, respectively. Moreover, the result in assay [2] and in assay [4] was inactive.
With `Cc1ccc(NC(=O)c2cc(Nc3ccccc3)cc(N3C(=O)c4ccc(C(=O)O)cc4C3=O)c2)cc1`, the Activity in assay [1] came out at 73.1%; in assay [2], 4.2%; in assay [3], 89.4%. For the same compound, in assay [4], the outcome was inactive.
Turning to `Cc1ccc(NC(=O)c2cccc(N3C(=O)c4ccc(C(=O)O)cc4C3=O)c2N2CCCCC2)cc1`, the result in assay [1], in assay [2] and in assay [4] was inactive. In addition, the Activity in assay [3] was 13.5%.
Consider `Cc1ccc(NC(=O)c2cc(N3C(=O)c4ccc(C(=O)O)cc4C3=O)ccc2N2CCOCC2)cc1`, for which the result in assay [1], in assay [2], in assay [3] and in assay [4] was inactive.
As for `COc1ccc(NC(=O)c2cc(N3C(=O)c4ccc(C(=O)O)cc4C3=O)ccc2N2CCCCC2)cc1`, the result in assay [1], in assay [2] and in assay [4] was inactive. Moreover, the Activity in assay [3] turned out to be 43.8%.
Regarding `CCCCCCNc1ccc(N2C(=O)c3ccc(C(=O)O)cc3C2=O)cc1C(=O)Nc1ccc(C)cc1`, the Activity in assay [1] was determined as 47.1%; in assay [2], 60.6%; in assay [3] it was 67.2%. Also, the outcome in assay [4] was inactive.
For `Cc1ccc(NC(=O)c2cccc(N3CCCCC3)c2N2C(=O)c3ccc(C(=O)O)cc3C2=O)cc1` the same measures were “inactive”, “inactive”, 7.3% and “inactive”.
On the same counts, the results for `CCc1cccc(NC(=O)c2cc(N3C(=O)c4ccc(C(=O)O)cc4C3=O)ccc2N2CCCCC2)c1` are 63.4%, 9.2%, 71% and “inactive”.
On the same counts, the results for `CC(C)c1ccc(NC(=O)c2cc(N3C(=O)c4ccc(C(=O)O)cc4C3=O)ccc2N2CCCCC2)cc1` are 71%, 55.6%, 53.1% and “inactive”.
In the case of `O=C(O)c1ccc2c(c1)C(=O)N(c1ccc(N3CCCCC3)c(C(=O)Nc3ccccc3-c3ccccc3)c1)C2=O`, the Activity in assay [1] worked out at 63.3%; in assay [2], 60.1%; in assay [3], 68.5%. For the same compound, the outcome in assay [4] was inactive.
Take `Cc1ccc(NC(=O)c2ccc(N3C(=O)c4ccc(C(=O)O)cc4C3=O)cc2N2CCCCC2)cc1`: the outcome in assay [1], in assay [2] and in assay [4] was inactive. The Activity in assay [3] was 14.1%.
As to `Cc1ccc(NC(=O)c2cc(N3CCCCC3)cc(N3C(=O)c4ccc(C(=O)O)cc4C3=O)c2)cc1`, the outcome in assay [1], in assay [2] and in assay [4] was inactive. The Activity in assay [3] amounted to 32.6%.
Consider `COc1ccc(N2C(=O)c3ccc(C(=O)O)cc3C2=O)cc1C(=O)Nc1ccc(C)cc1`, for which the outcome in assay [1], in assay [2], in assay [3] and in assay [4] was inactive.
As to `O=C(O)c1ccc2c(c1)C(=O)N(c1ccc(N3CCCCC3)c(C(=O)Nc3ccccc3)c1)C2=O`, the result in assay [1], in assay [2] and in assay [4] was inactive. For the same compound, the Activity in assay [3] came out at 57%.
`Cc1ccc(NC(=O)c2cc(-n3cc4ccccc4n3)ccc2N2CCCCC2)cc1`: the result in assay [1], in assay [2], in assay [3] and in assay [4] was inactive.
As for `O=C(O)c1ccc2c(c1)C(=O)N(c1ccc(N3CCCCC3)c(C(=O)NCc3cccnc3)c1)C2=O`, the result in assay [1], in assay [2], in assay [3] and in assay [4] was inactive.
In the case of `COCCNc1ccc(N2C(=O)c3ccc(C(=O)O)cc3C2=O)cc1C(=O)Nc1ccc(C)cc1`, the result in assay [1], in assay [2], in assay [3] and in assay [4] was inactive.
Turning to `Cc1ccc(NC(=O)c2cc(N3C(=O)c4ccc(N)cc4C3=O)ccc2N2CCCCC2)cc1`, the result in assay [1], in assay [2] and in assay [4] was inactive. The Activity in assay [3] turned out to be 11.4%.
Regarding `Cc1ccc(NC(=O)c2cc(N3C(=O)c4ccccc4C3=O)ccc2N2CCCCC2)cc1`, the outcome in assay [1], in assay [2], in assay [3] and in assay [4] was inactive.
Turning to `Cc1ccc(NC(=O)c2cc(Nc3ccc(C)cc3)cc(N3C(=O)c4ccc(C(=O)O)cc4C3=O)c2)cc1`, the results for the Activity in assay [1], in assay [2] and in assay [3] were 7%, 5% and 24.6%, respectively. The result in assay [4] was inactive.
On the same counts, the results for `Cc1ccc(NC(=O)c2cc(Cl)cc(N3C(=O)c4ccc(C(=O)O)cc4C3=O)c2)cc1` are “inactive”, “inactive”, “inactive” and “inactive”.
Regarding `CCCCCCNC(=O)c1cc(N2C(=O)c3ccc(C(=O)O)cc3C2=O)ccc1NCCCCCC`, the Activity in assay [1] is 31.8%; in assay [2], 19.3%; in assay [3], 67.8%; in assay [4], 4%.
For `CC(C)c1ccc(NC(=O)c2cc(N3C(=O)c4ccc(C(=O)O)cc4C3=O)ccc2Nc2ccccc2)cc1` the same measures were 59.1%, 44.1%, 52.5% and “inactive”.
For `O=C(O)c1ccc2c(c1)C(=O)N(c1ccc(NCc3cccnc3)c(C(=O)NCc3cccnc3)c1)C2=O` the same measures were “inactive”, “inactive”, “inactive” and “inactive”.
For `O=C1c2ccccc2C(=O)N1c1ccccc1` the same measures were “inactive”, “inactive”, “inactive” and “inactive”.
As to `O=C(O)c1ccc2c(c1)C(=O)N(c1ccccc1)C2=O`, the result in assay [1], in assay [2], in assay [3] and in assay [4] was inactive.
